Reference: publication PMC11589030 (Discover Oncology, 2024)
pIC50: −log10 of the molar value. Entries after “also recorded” stand apart in the source; their conditions may differ. Like-named read-outs stand apart in the source and are kept apart here.

What was measured:
[1] = Drug metabolism rate assay; type: in vitro ADME; details: human, MHCC97-H cells
E-Cadherin = experiment: AmpliSeq expression in MHCC97-H cells: E-Cadherin; type: cell-based; details: Fig. 5B
How it was run: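 MHCC97-H cells in DMEM with 10% FBS were treated with pralatrexate (2, 1, 0.5), fatostatin (1, 0.1) or BAY-876 (1, 0.1 μmol/L). RNA (10 ng) was reverse transcribed and amplified with custom AmpliSeq RNA panels. Expression was normalised to β-actin. Three replicate wells per sample; three biological replicates.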

MHCC97-H cells [2] = experiment: In vivo tumor model, MHCC97-H subcutaneous tumours; parameters: species or system nude mice
[3] = test system: miRNA-34a promoter region; experiment: BSP-NGS methylation of miRNA-34a promoter in MHCC97-H cells; type: cell-based; details: MHCC97-H cells with direct expression of NICD, Fig. 7
How it was run: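 Genomic DNA from NICD-lentivirus-transduced MHCC97-H cells was isolated with a kit and used for bisulfite sequencing PCR plus next-generation sequencing. The region analysed was the miRNA-34a promoter segment chr1: 9152409–9152574, which holds seven CpG sites. Methylation rates were calculated by the Ma et al. (2020) procedure.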

HCC cells = experiment: Biochemical examination of metabolic features; type: cell-based; details: compared to BAY-876 or fatostatin, Fig. 6
miRNA-34a = experiment: AmpliSeq miRNA-34a expression in MHCC97-H cells; type: cell-based; details: MHCC97-H cells with direct expression of NICD, Fig. 7
How it was run: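 MHCC97-H cells were transduced with NICD lentivirus and cultured in DMEM with 10% FBS. RNA (10 ng) was reverse transcribed and cDNA amplified with custom AmpliSeq RNA panels to quantify miRNA-34a, normalised to β-actin. Three replicate wells per sample; three biological replicates.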

Notch 1 protein and NICD = experiment: Sub-cellular fraction assay with western blot; type: cell-based; details: MHCC97-H, 2 μmol/L, 30 min, 1 h, 2 h
How it was run: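 After treatment, cells were sonicated. Nuclei were pelleted at 800 rpm, 4 °C, ~3 min, and the cytoplasmic fraction at 12,000 rpm, 4 °C, ~10 min. Fractions were boiled ~15 min in SDS-PAGE buffer and blotted onto PVDF. One C-terminal Notch1 antibody detected full-length Notch1 (>220 kDa) and NICD (~110 kDa). β-actin and Lamin A served as cytoplasmic and nuclear markers; detection was by chemiluminescence.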

miRNA-34a/Notch pathway = experiment: BSP-NGS, AmpliSeq and western blot of subcutaneous tumour tissues; type: in vivo, nude mice
How it was run: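 Female BALB/c nude mice (5-week-old, SPF) bore subcutaneous MHCC97-H tumours, one per animal, 10 per group. Pralatrexate 5 mg/kg was given by oral gavage every other day for about 15 doses. All excised tumours underwent BSP-NGS (miRNA-34a promoter methylation) and AmpliSeq (miRNA-34a expression). Tumours 2, 4 and 8 were lysed in RIPA/SDS buffer for western blot of NICD against GAPDH.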

NICD = experiment: AmpliSeq expression in MHCC97-H cells: NICD; type: cell-based; details: MHCC97-H cells with direct expression of NICD, Fig. 7
HepG2 cells = experiment: MTT assay, HepG2 cells; type: cell-based; details: Homo sapiens
How it was run: (§1)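 HCC cells were transfected with control siRNA or siRNA against DHFR. Test compound was dissolved in DMSO, diluted in DMEM and applied at a concentration series. Viability was read by MTT and OD 490 nm. Inhibition = (OD control − OD treated)/OD control × 100%. IC50 was taken from dose–effect curves.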

HepG2 2.2.15 cells = experiment: MTT assay, HepG2 2.2.15 cells; type: cell-based; details: Homo sapiens
How it was run: as §1

MHCC97-H cells [4] = experiment: MTT assay, MHCC97-H cells; type: cell-based; details: Homo sapiens, MHCC97H
How it was run: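 MHCC97-H cells in DMEM with 10% FBS were pretreated 6–8 h with solvent control or pralatrexate (0.5, 1, 2 μmol/L). Molecular targeted drugs were then added as a seven-point series from 10 to 0.01 for about 48 h, with drugs dissolved in DMSO and diluted in DMEM. Viability was read by MTT at OD 490 nm. Inhibition % was computed against control and IC50 fitted in GraphPad Prism.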

LMC-3 cells = experiment: MTT assay, LMC-3 cells; type: cell-based
How it was run: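 LMC-3 cells in DMEM with 10% FBS were transfected with control siRNA or siDHFR. They were then exposed to graded sorafenib concentrations and assayed by MTT. Inhibition = (OD490 control − OD490 treated)/OD490 control × 100%. IC50 was fitted from dose–effect curves in GraphPad Prism.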

SMILES: COc1cccc2c1C(=O)c1c(O)c3c(c(O)c1C2=O)C[C@@](O)(C(=O)CO)C[C@@H]3O[C@H]1C[C@H](N)[C@H](O)[C@H](C)O1 [Adriamycin, adriamycin]
- half-life at 0.3 μmol/L [1]: 13.2 h

SMILES: Cc1c(NC(=O)c2cc(C(N)=O)nc3cc(F)ccc23)c(C(F)(F)F)nn1Cc1ccc(C#N)cc1 [BAY-876]
- E-Cadherin expression (E-Cadherin): enhanced the expression of E-Cadherin

SMILES: CCCc1cc(-c2nc(-c3ccc(C)cc3)cs2)ccn1 [Fatostatin, fatostatin]
- E-Cadherin expression (E-Cadherin): enhanced the expression of E-Cadherin

SMILES: C#CCC(Cc1cnc2nc(N)nc(N)c2n1)c1ccc(C(=O)N[C@@H](CCC(=O)O)C(=O)O)cc1 (stereo partly drawn) [Pralatrexate, pralatrexate]
- effect of combination on antitumour activity of sorafenib (MHCC97-H cells [2]; 5 mg/kg Pralatrexate + 0.2 mg/kg sorafenib, oral): significantly increase the antitumour activity of sorafenib
- antitumour activity / cytotoxicity, subcutaneous tumours (MHCC97-H cells [2]; Pralatrexate 5 mg/kg oral gavage, alone): did not have significant cytotoxicity and weak
- anti-tumour activity, subcutaneous tumours (MHCC97-H cells [2]; Pralatrexate higher doses (e.g. 20 mg/kg) oral gavage): significant anti-tumour activity
- methylation rates of miRNA-34a promoter region [3]: decrease the methylation rates
- Warburg effect of HCC cells (HCC cells): did not inhibit the Warburg effect
- miRNA-34a expression (miRNA-34a): upregulate miRNA-34a expression
- E-Cadherin expression (E-Cadherin): upregulated the expression of E-cadherin; also recorded: enhanced the expression of E-Cadherin
- Notch 1 protein expression (cytoplasm) (Notch 1 protein and NICD): did not affect the protein expression of Notch 1
- distribution of NICD in the nucleus (Notch 1 protein and NICD): did not affect the distribution of NICD in the nucleus
- expression of NICD and Survivin in tumour tissue (miRNA-34a/Notch pathway; NICD expression restored in MHCC97-H cells, Pralatrexate 5 mg/kg): no longer able to inhibit the expression of NICD and Survivin
- expression of factors related to the Notch pathway in tumour tissue (miRNA-34a/Notch pathway; Pralatrexate 5 mg/kg oral): down-regulate the expression of factors related to the Notch pathway
- expression of miRNA-34a in tumour tissue (miRNA-34a/Notch pathway; Pralatrexate 5 mg/kg oral): up-regulate the expression of miRNA-34a
- methylation of the promoter region of miRNA-34a in tumour tissue (miRNA-34a/Notch pathway; Pralatrexate 5 mg/kg oral): inhibit the methylation of the promoter region of miRNA-34a
- expression levels of NICD and Notch downstream factors (NICD): no longer able to affect the expression levels of NICD and Notch downstream factors

SMILES: CNC(=O)c1cc(Oc2ccc(NC(=O)Nc3ccc(Cl)c(C(F)(F)F)c3)cc2)ccn1 [Sorafenib, sorafenib]
- pIC50 (HepG2 cells; HepG2, read-out: IC50 values of sorafenib on HCC cells, HepG2 cells, control): 5.94
- pIC50 (HepG2 cells; HepG2, read-out: IC50 values of sorafenib on HCC cells, HepG2 cells, siDHFR): 7.43
- antitumour activity, subcutaneous tumours (MHCC97-H cells [2]; sorafenib 0.2 mg/kg (low dose) oral gavage, alone): weak subcutaneous tumourigenic inhibitory activity and weak
- pIC50 (HepG2 2.2.15 cells; HepG2 2.2.15, read-out: IC50 values of sorafenib on HCC cells, HepG2 2.2.15 cells, control): 5.90
- pIC50 (HepG2 2.2.15 cells; HepG2 2.2.15, read-out: IC50 values of sorafenib on HCC cells, HepG2 2.2.15 cells, siDHFR): 7.89
- half-life at 1 μmol/L [1]: 18.8 h
- pIC50 (MHCC97-H cells [4]; read-out: IC50 value of sorafenib in MHCC97-H cells, Control siRNA): 5.95
- pIC50 (MHCC97-H cells [4]; read-out: IC50 values of Sorafenib on MHCC97-H cells, Control group): 5.99
- pIC50 (MHCC97-H cells [4]; read-out: IC50 values of Sorafenib on MHCC97-H cells, DHFR + miRNA-34a): 6.60
- pIC50 (MHCC97-H cells [4]; read-out: IC50 values of Sorafenib on MHCC97-H cells, DHFR overexpression): 5.27
- pIC50 (MHCC97-H cells [4]; read-out: IC50 values of Sorafenib on MHCC97-H cells, siDHFR + NICD): 5.25
- pIC50 (LMC-3 cells; read-out: IC50 values of sorafenib on HCC cells, LMC-3 cells, control): 6.04
- pIC50 (LMC-3 cells; read-out: IC50 values of sorafenib on HCC cells, LMC-3 cells, siDHFR): 7.60
